# ChEMBL document CHEMBL1124896, “Synthesis and antitumor activity of novel 4-demethoxyanthracyclines” (1990)
# How the values were obtained:
# Type in all cases: functional, Mus musculus
# Settings in all cases: route intraperitoneal
# [1] = system: L1210 (1565); experiment: Antitumor activity against L-1210 leukemia cell line in BDF1 mice after injecting 0.125 mg/kg ip dose
# How it was run: (§1)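 Female BDF1 mice received 10⁵ viable L-1210 ascites cells ip. Aqueous test compound was given ip starting the same day, daily five times a week for 4 weeks or until death, with five mice per dose. Read-out was T/C, the mean survival time of treated mice over untreated controls. Mice alive at 4 weeks were counted as long-term survivors.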
# [2] = system: P388; experiment: Antitumor activity against P-388 leukemia cell line in BDF1 mice after injecting 0.38 mg/kg ip dose
# [3] = system: L1210 (1565); experiment: Antitumor activity against L-1210 leukemia cell line in BDF1 mice after injecting 0.5 mg/kg ip dose; how it was run: as §1
# [4] = system: P388; experiment: Antitumor activity against P-388 leukemia cell line in BDF1 mice after injecting 4 mg/kg ip dose
# [5] = system: L1210 (1565); experiment: Antitumor activity against L-1210 leukemia cell line in BDF1 mice after injecting 2 mg/kg ip dose; how it was run: as §1
# [6] = system: L1210 (1565); experiment: Antitumor activity against L-1210 leukemia cell line in BDF1 mice after injecting 0.1 mg/kg ip dose; how it was run: as §1
# [7] = system: P388; experiment: Antitumor activity against P-388 leukemia cell line in BDF1 mice after injecting 6.25 mg/kg ip dose
# [8] = system: P388; experiment: Antitumor activity against P-388 leukemia cell line in BDF1 mice after injecting 2.4 mg/kg ip dose
# [9] = system: L1210 (1565); experiment: Antitumor activity against L-1210 leukemia cell line in BDF1 mice after injecting 0.05 mg/kg ip dose; how it was run: as §1
# [10] = system: P388; experiment: Antitumor activity against P-388 leukemia cell line in BDF1 mice after injecting 3.0 mg/kg ip dose
# [11] = system: L1210 (1565); experiment: Antitumor activity against L-1210 leukemia cell line in BDF1 mice after injecting 0.25 mg/kg ip dose; how it was run: as §1
# [12] = system: L1210 (1565); experiment: Antitumor activity against L-1210 leukemia cell line in BDF1 mice after injecting 8 mg/kg ip dose; how it was run: as §1
# [13] = system: L1210 (1565); experiment: Antitumor activity against L-1210 leukemia cell line in BDF1 mice after injecting 16 mg/kg ip dose; how it was run: as §1
# [14] = system: L1210 (1565); experiment: Antitumor activity against L-1210 leukemia cell line in BDF1 mice after injecting 4 mg/kg ip dose; how it was run: as §1
# [15] = system: P388; experiment: Antitumor activity against P-388 leukemia cell line in BDF1 mice after injecting 8.0 mg/kg ip dose
# [16] = system: L1210 (1565); experiment: Antitumor activity against L-1210 leukemia cell line in BDF1 mice after injecting 2.0 mg/kg ip dose; how it was run: as §1
compound,measurement,setting,value
C[C@@H]1OC(O[C@H]2C[C@](O)(CO)Cc3c(O)c4c(c(O)c32)C(=O)c2ccccc2C4=O)C[C@H](N)[C@H]1O.Cl (stereo not given in full),T/C,[1],340%
same,T/C,[2],174%
CC[C@@]1(O)Cc2c(O)c3c(c(O)c2[C@@H](O[C@H]2C[C@H](N)[C@@H](O)[C@H](C)O2)C1)C(=O)c1ccccc1C3=O.Cl,T/C,[3],460%
same,T/C,[4],184%
C[C@@H]1O[C@@H](O[C@H]2C[C@@](C)(O)Cc3c(O)c4c(c(O)c32)C(=O)c2ccccc2C4=O)C[C@@H](N)[C@H]1O.Cl,T/C,[5],470%
CC(=O)[C@]1(O)Cc2c(O)c3c(c(O)c2[C@@H](O[C@H]2C[C@@H](N)[C@@H](O)[C@H](C)O2)C1)C(=O)c1ccccc1C3=O.Cl,T/C,[3],240%
C[C@@H]1OC(O[C@H]2C[C@](O)(CO)Cc3c(O)c4c(c(O)c32)C(=O)c2ccccc2C4=O)C[C@H](N)[C@@H]1O.Cl (stereo not given in full),T/C,[6],230%
C[C@@H]1O[C@@H](O[C@H]2C[C@](O)([C@@H](C)O)Cc3c(O)c4c(c(O)c32)C(=O)c2ccccc2C4=O)C[C@@H](N)[C@@H]1O.Cl,T/C,[1],250%
C[C@@H]1O[C@@H](O[C@H]2C[C@@](C)(O)Cc3c(O)c4c(c(O)c32)C(=O)c2ccccc2C4=O)C[C@@H](N)[C@@H]1O.Cl,T/C,[7],192%
same,T/C,[3],400%
CC(=O)[C@]1(O)Cc2c(O)c3c(c(O)c2[C@@H](O[C@H]2C[C@@H](N)[C@H](O)[C@H](C)O2)C1)C(=O)c1ccccc1C3=O.Cl,T/C,[8],174%
same,T/C,[9],230%
CC[C@@]1(O)Cc2c(O)c3c(c(O)c2[C@@H](O[C@H]2C[C@H](N)[C@H](O)[C@H](C)O2)C1)C(=O)c1ccccc1C3=O.Cl,T/C,[3],420%
same,T/C,[10],155%
CC1OC(O[C@H]2C[C@](O)(CCO)Cc3c(O)c4c(c(O)c32)C(=O)c2ccccc2C4=O)CC(N)C1O.Cl (stereo not given in full),T/C,[11],450%
CC1OC(O[C@H]2C[C@](O)(C(=O)NOCc3ccccc3)Cc3c(O)c4c(c(O)c32)C(=O)c2ccccc2C4=O)CC(N)C1O.Cl (stereo not given in full),T/C,[12],100%
COC1C(N)CC(O[C@H]2C[C@](O)(C(C)=O)Cc3c(O)c4c(c(O)c32)C(=O)c2ccccc2C4=O)OC1C.Cl (stereo not given in full),T/C,[11],230%
CC1OC(O[C@H]2C[C@](O)(C(=O)N(C)c3ccccc3)Cc3c(O)c4c(c(O)c32)C(=O)c2ccccc2C4=O)CC(N)C1O.Cl (stereo not given in full),T/C,[13],120%
COC1C(N)CC(O[C@H]2C[C@](O)(CO)Cc3c(O)c4c(c(O)c32)C(=O)c2ccccc2C4=O)OC1C.Cl (stereo not given in full),T/C,[1],350%
CC1OC(O[C@H]2C[C@](O)(C(=O)Nc3ccccc3)Cc3c(O)c4c(c(O)c32)C(=O)c2ccccc2C4=O)CC(N)C1O.Cl (stereo not given in full),T/C,[13],120%
CC1CC(N)CC(O[C@H]2C[C@](O)(CO)Cc3c(O)c4c(c(O)c32)C(=O)c2ccccc2C4=O)O1.Cl (stereo not given in full),T/C,[1],280%
CC1OC(O[C@H]2C[C@](O)(C(=O)NCc3ccccc3)Cc3c(O)c4c(c(O)c32)C(=O)c2ccccc2C4=O)CC(N)C1O.Cl (stereo not given in full),T/C,[14],130%
CCCNC(=O)[C@]1(O)Cc2c(O)c3c(c(O)c2[C@@H](OC2CC(N)C(O)C(C)O2)C1)C(=O)c1ccccc1C3=O.Cl (stereo not given in full),T/C,[5],120%
C[C@@H]1O[C@@H](O[C@H]2C[C@](O)([C@H](C)O)Cc3c(O)c4c(c(O)c32)C(=O)c2ccccc2C4=O)C[C@@H](N)[C@@H]1O.Cl (stereo in doubt; 25),T/C,[1]; 0.125 mg/kg,220%
C[C@@H]1O[C@@H](O[C@H]2C[C@](O)([C@H](C)O)Cc3c(O)c4c(c(O)c32)C(=O)c2ccccc2C4=O)C[C@@H](N)[C@@H]1O.Cl (stereo in doubt; 35),T/C,[1]; 0.125 mg/kg,270%
C[C@@H]1O[C@@H](O[C@H]2C[C@](O)([C@H](C)O)Cc3c(O)c4c(c(O)c32)C(=O)c2ccccc2C4=O)C[C@@H](N)[C@@H]1O.Cl (stereo in doubt; 36),T/C,[1]; 0.125 mg/kg,360%
COc1cccc2c1C(=O)c1c(O)c3c(c(O)c1C2=O)C[C@@](O)(C(C)=O)C[C@@H]3O[C@H]1C[C@H](N)[C@H](O)[C@H](C)O1 [DAUNORUBICIN],T/C,[15],143%
same,T/C,[3],290%
COc1cccc2c1C(=O)c1c(O)c3c(c(O)c1C2=O)C[C@@](O)(C(=O)CO)C[C@@H]3O[C@H]1C[C@H](N)[C@H](O)[C@H](C)O1 [DOXORUBICIN],T/C,[16],330%
same,T/C,[15],174%
